Reference: ChEMBL document CHEMBL3271965, “Synthesis and anti-DNA -virus activity of the 5'-monophosphate and the cyclic 3',5'-monophosphate of 9-(beta-D-xylofuranosyl) guanine” (J Med Chem, 1976)
≈ marks a conversion by molar mass, not a printed value. Calls of active or inactive are those of the source. The calls are words filed in the database; no cut-off is given here.

How the values were obtained:
Human alphaherpesvirus 1 [1] = assay: Antiviral activity against Herpesvirus 1 infected in human KB cells assessed as virus-induced cytopathic effect after 72 hrs; format: functional; conditions: Human alphaherpesvirus 1, 72 h
How it was run: (§1)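 KB (human nasopharyngeal carcinoma) monolayers, 18-24 h old, infected with 320 CCID₅₀ of herpes virus type 1 or type 2. Compound added within 15 min at half-log dilutions from 1000 to 1 μg/ml. Incubated 72 h at 37°. CPE scored microscopically 0-4. Virus rating is the summed (virus control − treated) CPE differences across drug levels, halved at levels showing partial toxicity.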

Human alphaherpesvirus 2 = assay: Antiviral activity against Herpesvirus 2 infected in human KB cells assessed as virus-induced cytopathic effect after 72 hrs; format: functional, organism-based; how it was run: as §1
Vaccinia virus = assay: Antiviral activity against Vaccinia virus infected in human KB cells assessed as virus-induced cytopathic effect after 72 hrs; format: functional, organism-based; conditions: Orthopoxvirus vaccinia
Human alphaherpesvirus 1 [2] = assay: Antiviral activity against Herpesvirus 1 123 infected in Swiss mouse assessed as increase in survival at MTD, ic administered as single dose 6 hrs post infection relative to control; format: functional, organism-based
How it was run: (§2)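 18-20-g Swiss mice inoculated intracerebrally with an LD₇₅ of herpes virus type 1 strain 123 to induce encephalitis. One intracerebral drug treatment given 6 h after virus inoculation. Survivors counted against untreated infected controls.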

[3] = Cytotoxicity against human KB cells after 72 hrs; format: cell-based
Human alphaherpesvirus 1 [4] = assay: Antiviral activity against Herpesvirus 1 123 infected in Swiss mouse assessed as increase in survival at 0.31 to 1.25 mg/kg, ic administered as single dose 6 hrs post infection relative to control; format: functional, organism-based; how it was run: as §2
[5] = Therapeutic index, ratio of MTD for Swiss mouse to MID for Herpesvirus 1 123 infected in Swiss mouse; conditions: read-out: TI
How it was run: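 Therapeutic index = maximum tolerated dose / minimum inhibitory dose, based on survivors/total among treated infected mice. The ic regimen was a single MTD dose at 6 h post-inoculation. The ip regimen was b.i.d. ×9 from 4 h. Uninfected toxicity controls were run alongside.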

Mus musculus = assay: Toxicity in Swiss mouse assessed as weight loss at 52 mg/kg/day, ip; format: organism-based; parameters: route intraperitoneal; conditions: in vivo
How it was run: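 Uninfected toxicity-control Swiss mice (18-20 g) dosed intraperitoneally b.i.d. ×9 at 104 or 52 mg/kg/day, in parallel with the infected groups. Body weight and survivors/total recorded.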

Human alphaherpesvirus 1 [6] = assay: Antiviral activity against Herpesvirus 1 123 infected in Swiss mouse assessed as increase in survival at 52 mg/kg/day, ip; format: functional, organism-based
How it was run: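 Encephalitis induced in 18-20-g Swiss mice by intracerebral LD₇₅ of herpes virus type 1 strain 123. Drug given intraperitoneally b.i.d. ×9 starting 4 h post-inoculation at 104, 52 or 26 mg/kg/day, with saline controls. Survivors/total compared by Fisher's exact test; survival time compared by t test.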

Human alphaherpesvirus 1 [7] = assay: Antiviral activity against Herpesvirus 1 123 infected in Swiss mouse assessed as increase in survival time at 26 mg/kg/day, ip relative to control; format: functional, organism-based
How it was run: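 Dosed intraperitoneally b.i.d. for 9 days, starting 4 h after virus inoculation. Infected animals were compared with saline controls. Survival time was assessed by t test.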

Row | SMILES | MIC (Human alphaherpesvirus 1 [1]) [µg/mL] | Activity (Human alphaherpesvirus 2) | Activity (Vaccinia virus) | Activity (Human alphaherpesvirus 1 [2]) | MCC at 72 h [3] [µg/mL] | Activity (Human alphaherpesvirus 1 [4]) | selectivity ratio [5] | Activity (Mus musculus) | Activity (Human alphaherpesvirus 1 [6]) | Survival (Human alphaherpesvirus 1 [7])
1 | Nc1nc(O)c2ncn([C@@H]3O[C@H](CO)[C@H](O)[C@H]3O)c2n1 | 10 (≈ 35.3 µM) | Active | inactive | Active | – | – | – | – | – | –
2 | Nc1ncnc2c1ncn2[C@@H]1O[C@H](CO)[C@@H](O)[C@@H]1O [VIDARABINE] | 3.2 (≈ 12 µM) | Active | Active | Active | 3.2 | – | – | – | – | –
3 | Nc1nc2c(ncn2[C@@H]2O[C@H](CO)[C@H](O)[C@H]2O)c(=O)[nH]1 | – | – | – | – | 10 | – | – | – | – | –
4 | Nc1nc(O)c2ncn([C@@H]3O[C@H](COP(=O)(O)O)[C@H](O)[C@H]3O)c2n1 | 10 (≈ 27.5 µM) | Active | inactive | Active | 3.2 | – | – | – | – | –
5 | Nc1nc2c(ncn2[C@@H]2O[C@@H]3COP(=O)(O)O[C@@H]3[C@H]2O)c(=O)[nH]1 | 32 (≈ 92.7 µM) | Active | inactive | Active | 32 | Active | ≥ 4 | Toxic | Active | Active
